Compound activity as filed in PubChem.
This is a sample that favours compounds with a hit; in the whole collection about 4.1% have one here.
RGS4 block: RGS4 inhibitors, primary screen, cell-based, HEK293 M3R inducible RGS4, calcium flux; B-score at 10 µM; actives 0.45% (n = 310,000); Regulator of G-protein signaling 4 (Homo sapiens), P49798; Fluo-4 calcium flux; stronger effect = higher value; triggered by carbachol at its EC20;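 active = B-score, a plate-corrected calcium signal, over three deviations above library mean, with baseline fluorescence within five deviations of library mean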;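 also: RGS4 expression induced by doxycycline in cells with stable M3 receptor; B-score is computed from the integrated fluorescence ratio over baseline after carbachol; higher B-score means a larger calcium signal and so more RGS4 inhibition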
MrgX1 ag: agonists of human MrgX1 receptor, primary screen, HEK293 cells, Fluo-4 calcium flux; Mas-related G-protein coupled receptor member X1 (Homo sapiens), Q96LB2; Fluo-4 calcium fluorescence, agonist mode; stronger effect = higher value; B-score at 10 µM; actives 0.44% (n = 310,000); AID 588627, 2011;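 active = calcium response B-score plate-corrected fluorescence ratio at least 3 library SD, with starting fluorescence B-score inside 5 SD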
Target sequence (Q96LB2 whole entry, looked up): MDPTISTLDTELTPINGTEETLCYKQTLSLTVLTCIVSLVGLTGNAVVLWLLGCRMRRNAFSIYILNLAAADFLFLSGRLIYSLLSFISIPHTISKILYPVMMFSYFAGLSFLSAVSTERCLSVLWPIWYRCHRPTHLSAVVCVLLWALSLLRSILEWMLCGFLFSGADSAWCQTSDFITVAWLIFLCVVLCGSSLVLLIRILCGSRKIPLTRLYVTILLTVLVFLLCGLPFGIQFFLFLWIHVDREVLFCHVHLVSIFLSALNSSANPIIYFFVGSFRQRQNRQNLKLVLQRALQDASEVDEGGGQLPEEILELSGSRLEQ
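System – MrgX1-expressing HEK293 cells · Incubation – cells plated overnight, dye loaded 0.5 h 37 °C, 0.5 h room temperature · Technique – kinetic Fluo-4 NW fluorescence of intracellular calcium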
MrgX1 antagonist: antagonists of human MrgX1 receptor, primary screen, HEK293 cells, Fluo-4 calcium flux | BAM8-22 antagonism; stronger effect = lower value | Mas-related G-protein coupled receptor member X1 (Homo sapiens), Q96LB2 | AID 588676, 2011 | actives 1.3% (n = 310,000) | B-score at 10 µM;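 active = calcium-response B-score plate-corrected more than 3 library SD below zero, starting fluorescence within 5 deviations, no agonist response on first addition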;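 also: peak minus trough fluorescence over baseline after final BAM8-22 challenge near maximal dose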
Kir21 inh: inhibitors of mouse Kir2.1 inward-rectifier potassium channel; HEK293-Kir2.1, FluxOR thallium flux fluorescence; stronger effect = lower value; B-score at 10 µM; actives 0.85% (n = 310,000); AID 1672, 2009;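 active = fluorescence ratio B-score at or below minus 3 SD of library scores, with starting-brightness B-score within 2 SD, cut at about -4.2 in these data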;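 also: channel flux triggered by added potassium and thallium sulfate stimulus; B-score of peak minus minimum fluorescence over baseline after thallium stimulus; more negative B-score means stronger Kir2.1 block with less thallium influx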
MrgX1 PAM: positive allosteric modulators of MrgX1, primary screen, HEK293 cells, Fluo-4 calcium flux; Mas-related G-protein coupled receptor member X1 (Homo sapiens), Q96LB2; FDSS; stronger effect = higher value; actives 0.63% (n = 310,000); AID 588675, 2011; B-score at 10 µM;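 active = plate-corrected calcium response at least 3 library SD above typical, normal starting fluorescence, not activating the receptor alone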;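 also: compound read alongside a low EC10 to EC30 dose of BAM8-22 agonist; peak minus trough fluorescence over baseline measured at the second addition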
RGS4 act: RGS4 potentiators or activators, primary screen, cell-based, HEK293 M3R inducible RGS4, calcium flux | B-score at 10 µM | carbachol calcium flux Fluo4; stronger effect = lower value | actives 0.92% (n = 310,000);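 active = B-score of the integrated calcium signal more than 4 SD below the library mean, with starting fluorescence not abnormally high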;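 also: negative B-score means reduced calcium response which marks RGS4 activation or potentiation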
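Reagent: ECmax carbachol challenge; Test system: M3R-expressing HEK293 line, RGS4 induced by doxycycline; Schedule: overnight RGS4 induction, 30 min dye load 37 °C, 20 min compound RT; Detection: calcium dye Fluo4 fluorescence; Read-out: Agonist-evoked peak-minus-minimum fluorescence over baseline, integrated ratio, B score.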
* marks the source's active call; other numbers are inactive results; i = inactive; / = not tested or not shown.

SMILES	RGS4 block	MrgX1 ag	MrgX1 antagonist	Kir21 inh	MrgX1 PAM	RGS4 act
COc1ccccc1N1CCN(C(=O)Nc2cccc(Cl)c2)CC1	i	i	i	0.14	i	i
COc1ccccc1CNCC(=O)Nc1ccccc1-n1cccc1	i	i	i	-4.54*	i	i
CC1(C)CC2CC(C)(CN2C(=O)c2ccccc2)C1 (centres undefined)	i	i	i	-1.14	i	i
CCOc1ccc(OCCC(=O)OCC(=O)N2CCN(c3ccc(OC)cc3)CC2)cc1	i	i	i	0.47	i	i
CCc1ccc(S(=O)(=O)NCCc2csc(-c3cccnc3)n2)s1	i	i	i	-2.37	i	i
CCN1CCN(CCCOc2ccc(-c3ccccc3)cc2)CC1	i	i	i	-4.73*	i	i
COc1cc(C(=S)N2CCCCC2)ccc1OCC(=O)N1CCCC1	i	i	i	2.24	i	i
CN(C)c1ccc(C(C(=O)NC2CCCC2)N(Cc2cccnc2)C(=O)c2snc(C(N)=O)c2N)cc1 (centres undefined)	i	i	-6.45*	0.61	i	i
COc1ccc(Cn2c(=O)oc3ccc(C)cc32)cc1OC	i	i	i	-4.23*	i	i
CCOc1cccc2cc(-c3nnc(NCc4ccco4)s3)c(=O)oc12	i	i	-4.82*	-1.64	i	i
c1csc(-c2nnc3ccccn23)c1	i	i	i	0.09	i	i
CSCCC(NC(=O)c1ccccc1)C(=O)NNC(=O)c1csc(N2CCOCC2)n1 (centres undefined)	i	i	i	0.16	i	i
CCOC(=O)C1CCN(c2c(NCCN(CC)c3ccccc3)c(=O)c2=O)CC1	i	i	i	-0.62	9.96*	i
CCCN(CCC)C(=S)NC1CC2C=CC1C2 (centres undefined)	i	i	i	-4.67*	i	i
COC(=O)C1=C(C)N=C2SCCC(=O)N2C1c1cc(Br)ccc1OC (centres undefined)	i	i	i	-0.29	i	i
CC[C@@H](C)[C@H](NC(=O)CNC(=O)Cc1c(C)c2c(cc(C)c3c(C)coc32)oc1=O)C(=O)O	i	i	i	2.16	i	i
O=C1S/C(=C\c2ccc(N3CCOCC3)o2)C(=O)N1Cc1c(F)cccc1Cl	i	56.2*	i	-0.78	i	i
COc1cc2c(cc1OC)C(C)N(C(=O)c1cccs1)CC2 (centres undefined)	i	i	i	1.22	i	i
CC(NC(=O)CN(C)S(=O)(=O)c1ccc2c(c1)c(=O)n(C)c(=O)n2C)c1ccccc1 (centres undefined)	i	i	i	0.29	i	i
CCN(CC)c1ccc(/C=C/c2ccc3ccc(OC)cc3[n+]2CC)cc1	i	i	-9.28*	-15.9*	i	-8.46*
Fc1cnc(N/N=C/c2ccc(-c3ccc(Br)cc3)o2)nc1N1CCOCC1	i	i	i	0.15	i	-7.81*
CC(C)c1ccc(OCC(=O)NNC(=S)NC(=O)c2ccco2)c(Br)c1	i	i	i	0.25	i	-9.53*
CCCc1nc(SCC(=O)Nc2nccs2)c2ccccc2n1	i	i	i	0.51	i	i
O=C(Nc1ccc(Br)cc1)Nc1ccccc1F	i	i	i	0.85	i	i
CN(Cc1nc(-c2cccnc2)no1)S(=O)(=O)c1ccc2ccccc2c1	i	i	i	-4.85*	i	i
COC(=O)C1=C(C)N(Cc2ccccc2)C(=NCc2ccc(OC)cc2)N[C@H]1c1cccc(F)c1	i	i	i	-9.59*	i	i
